# Test results as given in ChEMBL document CHEMBL1157832, “Cytotoxic effects of tanshinones from Salvia miltiorrhiza on doxorubicin-resistant human liver cancer cells” (J Nat Prod, 2010).
# The source made the active and inactive calls. The calls are words filed in the database; no cut-off is given here.
# Assays:
# HepG2 [1] = assay: Inhibition of […] doxorubicin efflux in doxorubicin resistant human HepG2 cells uM by flow cytometry; format: cell-based
# Hep 3B2 [2] = assay: Induction of apoptosis in human Hep3B cells deficient in p53 gene assessed as caspase 3 activation; format: functional, cell-based
# Procedure, shortened: (§1)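 Cells were treated for 24 h, with etoposide as positive control. Cells (1 × 10^7) were lysed for 2 h at 4 °C and spun at 16000g for 10 min. The supernatant was mixed with assay buffer and the colorimetric substrate […], and pNA release was read at 405 nm. Soluble protein was determined by BCA.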
# HepG2 [3] = assay: Induction of apoptosis in human HepG2 cells expressing wild type p53 gene assessed as caspase 3 activation; format: functional, cell-based; procedure, shortened: as §1
# HepG2 [4] = assay: Induction of apoptosis in human HepG2 cells expressing wild type p53 gene assessed as PARP cleavage by Western blot; format: functional, cell-based
# Procedure, shortened: (§2)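 Cells treated 24 h, then lysed in Tris 50 mM/NaCl 100 mM/EDTA 5 mM/pyrophosphate 67 mM/1% Triton X-100, pH 7.5, with protease inhibitors. 20 µg soluble protein on 8% SDS-PAGE, nitrocellulose transfer, anti-PARP 1:1000 overnight at 4 °C, HRP anti-rabbit 1:2000 1 h, ECL. β-actin reprobe as loading reference; band densitometry; n = 3.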
# PLC-PRF-5 [5] = assay: Induction of apoptosis in human PLC/PRF/5 cells expressing mutant p53 gene (codon 249) assessed as caspase 3 activation; format: functional, cell-based
# Procedure, shortened: (§3)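 After 24 h treatment, 1 × 10^7 cells lysed 2 h at 4 °C and spun at 16000g for 10 min. Supernatant incubated with caspase-3 substrate […], pNA release read at 405 nm, and protein measured by BCA. Activity expressed as fold of control; etoposide as positive control.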
# [6] = Cytotoxicity against human THLE3 cells by MTT assay; format: cell-based
# Procedure, shortened: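 THLE-3 immortalized liver cells cultured in BEGM kit medium, 37 °C, 5% CO2; 9 × 10^3 cells/well. After compound incubation, MTT (0.5 mg/mL) added for 3 h at 37 °C; formazan dissolved in DMSO and read at 570 nm. Untreated cells as vehicle control; DMSO final 0.25% (v/v). EC50 of growth inhibition, n = 3.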
# Hep 3B2 [7] = assay: Induction of apoptosis in human Hep3B cells deficient in p53 gene assessed as PARP cleavage by Western blot; format: functional, cell-based; procedure, shortened: as §2
# HepG2 [8] = assay: Effect on MRP1 protein expression in human HepG2 cells expressing wild type p53 gene at 25 uM after 24 hrs by Western blot; format: functional, cell-based
# Procedure, shortened: (§4)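 HepG2 cells (MEM, 10% FBS) exposed to 25 µM for 24 h; lysates run on SDS-PAGE, transferred to nitrocellulose and probed with anti-MRP1 or anti-MRP2 antibodies, ECL detection. DMSO final 0.25% (v/v).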
# P-gp (ABCB1) [9] = target: T1, P-gp (ABCB1) (Homo sapiens, UniProt P08183); assay: Inhibition of P-gp in doxorubicin-resistant human HepG2 cells assessed as potentiation of doxorubicin cytostatic effect at 25 uM by MTT assay; format: cell-based; conditions: probe doxorubicin
# T1 sequence (P08183 whole entry): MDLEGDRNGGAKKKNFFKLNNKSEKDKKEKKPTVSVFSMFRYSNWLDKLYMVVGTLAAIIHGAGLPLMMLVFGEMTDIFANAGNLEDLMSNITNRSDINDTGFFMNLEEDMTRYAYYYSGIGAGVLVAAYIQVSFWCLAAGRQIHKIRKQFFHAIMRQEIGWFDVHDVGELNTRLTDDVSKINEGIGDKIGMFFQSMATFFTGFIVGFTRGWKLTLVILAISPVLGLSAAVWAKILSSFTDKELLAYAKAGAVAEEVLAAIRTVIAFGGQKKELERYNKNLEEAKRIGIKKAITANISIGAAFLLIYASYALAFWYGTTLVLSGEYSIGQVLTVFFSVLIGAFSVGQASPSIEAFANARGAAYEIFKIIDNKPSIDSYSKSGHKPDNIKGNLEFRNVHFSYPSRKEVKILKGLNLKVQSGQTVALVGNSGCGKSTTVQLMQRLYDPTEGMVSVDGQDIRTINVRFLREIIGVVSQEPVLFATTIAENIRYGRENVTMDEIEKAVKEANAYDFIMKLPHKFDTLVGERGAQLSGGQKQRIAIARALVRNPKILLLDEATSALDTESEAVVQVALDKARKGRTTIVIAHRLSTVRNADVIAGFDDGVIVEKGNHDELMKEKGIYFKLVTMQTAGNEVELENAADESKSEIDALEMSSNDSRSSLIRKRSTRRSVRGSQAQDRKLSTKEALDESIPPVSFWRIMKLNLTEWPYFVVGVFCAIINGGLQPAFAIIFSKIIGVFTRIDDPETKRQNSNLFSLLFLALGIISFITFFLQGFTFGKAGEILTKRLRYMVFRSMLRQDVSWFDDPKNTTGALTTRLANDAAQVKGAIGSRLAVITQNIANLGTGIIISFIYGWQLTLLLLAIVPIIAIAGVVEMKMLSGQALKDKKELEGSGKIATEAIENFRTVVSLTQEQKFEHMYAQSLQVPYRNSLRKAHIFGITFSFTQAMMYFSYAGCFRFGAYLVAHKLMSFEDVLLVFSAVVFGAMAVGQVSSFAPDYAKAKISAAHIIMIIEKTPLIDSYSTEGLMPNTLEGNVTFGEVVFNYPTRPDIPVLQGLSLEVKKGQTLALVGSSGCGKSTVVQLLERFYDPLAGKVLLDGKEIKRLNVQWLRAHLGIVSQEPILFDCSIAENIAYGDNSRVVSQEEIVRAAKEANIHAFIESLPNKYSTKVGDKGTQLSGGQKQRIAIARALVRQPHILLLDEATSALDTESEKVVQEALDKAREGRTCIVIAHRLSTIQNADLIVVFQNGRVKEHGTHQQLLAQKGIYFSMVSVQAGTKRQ
# Procedure, shortened: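 R-HepG2 cells (doxorubicin-selected HepG2 subclone kept in RPMI 1640 with 1.2 µM doxorubicin) co-treated with compound and doxorubicin; growth read by MTT (0.5 mg/mL, 3 h, 570 nm). Interaction scored by Chou–Talalay combination index at EC20/EC50 levels, Loewe additivity and Bliss independence.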
# HepG2 [10] = assay: Effect on MRP2 protein expression in human HepG2 cells expressing wild type p53 gene at 25 uM after 24 hrs by Western blot; format: functional, cell-based; procedure, shortened: as §4
# HepG2 [11] = assay: Cytotoxicity against human HepG2 cells expressing wild type p53 gene by MTT assay; format: functional, cell-based
# Procedure, shortened: (§5)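 Proliferation was measured by MTT. Cells were seeded at 9 × 10^3 per well and exposed to drug for an unstated period. MTT (0.5 mg/mL) was then added for 3 h at 37 °C, formazan was dissolved in DMSO, and absorbance was read at 570 nm against untreated vehicle controls (final DMSO 0.25% v/v). HepG2 was grown in MEM. Hep3B and PLC/PRF/5 were grown in DMEM with nonessential amino acids and 10% FBS. The doxorubicin-resistant HepG2 subclone was grown in RPMI 1640 with 10% FBS plus 1.2 µM doxorubicin to maintain Pgp.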
# PLC-PRF-5 [12] = assay: Induction of apoptosis in human PLC/PRF/5 cells expressing mutant p53 gene (codon 249) assessed as caspase 3 activation at 6.25 uM relative to control; format: functional; procedure, shortened: as §3
# [13] = Cytotoxicity against human Hep3B cells deficient in p53 gene by MTT assay; format: functional, cell-based, Hep 3B2; procedure, shortened: as §5
# HepG2 [14] = assay: Cytotoxicity against doxorubicin resistant human HepG2 cells expressing wild type p53 gene by MTT assay; format: functional, cell-based; procedure, shortened: as §5
# PLC-PRF-5 [15] = assay: Induction of apoptosis in human PLC/PRF/5 cells expressing mutant p53 gene (codon 249) assessed as PARP cleavage by Western blot; format: functional, cell-based; procedure, shortened: as §2
# HepG2 [16] = assay: Induction of apoptosis in human HepG2 cells expressing wild type p53 gene assessed as caspase 3 activation at 6.25 uM relative to control; format: functional; procedure, shortened: as §3
# [17] = Cytotoxicity against human PLC/PRF/5 cells expressing mutant p53 gene (codon 249) by MTT assay; format: functional, cell-based; procedure, shortened: as §5
# [18] = target: T2, Multidrug resistance-associated protein 1 (Homo sapiens, UniProt P33527); assay: Inhibition of MRP1-mediated doxorubicin efflux in doxorubicin resistant human HepG2 cells at 100 uM by flow cytometry; format: cell-based; conditions: hepg2, 100 µM
# T2 sequence (P33527 whole entry): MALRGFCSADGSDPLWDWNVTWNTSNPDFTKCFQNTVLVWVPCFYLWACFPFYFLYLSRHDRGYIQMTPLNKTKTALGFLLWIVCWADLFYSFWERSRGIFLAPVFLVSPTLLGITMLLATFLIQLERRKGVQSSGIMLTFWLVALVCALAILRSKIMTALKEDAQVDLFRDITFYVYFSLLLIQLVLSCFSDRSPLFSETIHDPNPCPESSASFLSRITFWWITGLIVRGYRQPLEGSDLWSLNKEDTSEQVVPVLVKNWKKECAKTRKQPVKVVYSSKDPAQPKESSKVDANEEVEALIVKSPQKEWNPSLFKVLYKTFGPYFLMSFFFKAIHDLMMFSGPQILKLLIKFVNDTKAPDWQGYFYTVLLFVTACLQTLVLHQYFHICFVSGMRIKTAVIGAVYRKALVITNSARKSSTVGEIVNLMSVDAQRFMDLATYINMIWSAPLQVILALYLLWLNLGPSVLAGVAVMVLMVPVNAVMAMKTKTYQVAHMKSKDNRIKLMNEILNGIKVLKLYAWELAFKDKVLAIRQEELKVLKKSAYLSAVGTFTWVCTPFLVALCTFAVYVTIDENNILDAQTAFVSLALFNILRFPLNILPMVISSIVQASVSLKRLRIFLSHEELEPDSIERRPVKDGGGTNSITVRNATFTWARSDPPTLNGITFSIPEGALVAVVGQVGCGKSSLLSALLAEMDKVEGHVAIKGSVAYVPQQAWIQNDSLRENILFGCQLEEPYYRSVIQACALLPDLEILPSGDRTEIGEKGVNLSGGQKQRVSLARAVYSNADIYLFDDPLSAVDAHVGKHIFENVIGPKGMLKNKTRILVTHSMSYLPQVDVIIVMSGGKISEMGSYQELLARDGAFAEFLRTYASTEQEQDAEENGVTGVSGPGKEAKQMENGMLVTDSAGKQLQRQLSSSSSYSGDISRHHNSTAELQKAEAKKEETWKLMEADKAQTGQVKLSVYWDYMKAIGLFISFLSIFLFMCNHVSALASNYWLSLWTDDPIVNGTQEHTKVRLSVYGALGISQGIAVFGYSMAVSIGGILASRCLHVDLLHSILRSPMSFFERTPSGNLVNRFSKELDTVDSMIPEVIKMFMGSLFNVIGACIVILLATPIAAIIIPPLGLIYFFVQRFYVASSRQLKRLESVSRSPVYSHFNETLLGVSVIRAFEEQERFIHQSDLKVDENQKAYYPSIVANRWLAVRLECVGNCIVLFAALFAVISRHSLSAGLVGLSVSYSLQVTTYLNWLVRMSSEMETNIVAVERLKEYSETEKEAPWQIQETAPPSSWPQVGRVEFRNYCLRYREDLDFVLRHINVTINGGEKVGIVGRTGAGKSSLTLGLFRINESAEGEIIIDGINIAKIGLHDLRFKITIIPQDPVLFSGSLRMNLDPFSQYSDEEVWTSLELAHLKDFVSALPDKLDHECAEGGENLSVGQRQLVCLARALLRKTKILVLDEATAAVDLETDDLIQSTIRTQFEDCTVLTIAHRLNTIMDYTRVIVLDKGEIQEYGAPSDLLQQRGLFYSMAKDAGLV
# [19] = target: T2, Multidrug resistance-associated protein 1; assay: Inhibition of MRP1-mediated doxorubicin efflux in doxorubicin resistant human HepG2 cells at 10 to 100 uM by flow cytometry; format: cell-based
# P-gp (ABCB1) [20] = target: T1, P-gp (ABCB1); assay: Inhibition of P-gp in doxorubicin-resistant human HepG2 cells assessed as potentiation of doxorubicin cytostatic effect at 6.25 uM by MTT assay; format: cell-based; conditions: probe doxorubicin
Structure (SMILES),Activity (Hep 3B2 [2]),Activity (HepG2 [3]),Activity (HepG2 [4]),EC50 [6],Activity (Hep 3B2 [7]),Activity (HepG2 [8]),Activity (HepG2 [10]),EC50 (HepG2 [11]),EC50 [13],EC50 (HepG2 [14]),EC50 [17],further results
C=C(CC)C(=O)c1ccc(OCC(=O)O)c(Cl)c1Cl,,,,,,,,,,,,inhibition (HepG2 [1]): Active
COc1cc([C@@H]2c3cc4c(cc3[C@@H](O[C@@H]3O[C@@H]5CO[C@@H](C)O[C@H]5[C@H](O)[C@H]3O)[C@H]3COC(=O)[C@H]23)OCO4)cc(OC)c1O,inactive,Active,,,,,,,,,,
C[C@H]1COC2=C1C(=O)C(=O)c1c2ccc2c1CCCC2(C)C [CRYPTOTANSHINONE],inactive,Active,Dose-dependent effect,22.9 µM,inactive,inactive,inactive,,,,,Activity (PLC-PRF-5 [5]): Dose-dependent effect; inhibition at 25 µM (P-gp (ABCB1) [9]): 50%
Cc1cccc2c3c(ccc12)C1=C(C(=O)C3=O)[C@@H](C)CO1 [DIHYDROTANSHINONE I],inactive,Active,Dose-dependent effect,6.5 µM,inactive,inactive,inactive,2.5 µM,5.5 µM,4.7 µM,> 10 µM,fold change (FC) (PLC-PRF-5 [12]): 2.5; Activity (PLC-PRF-5 [15]): Active; fold change (FC) (HepG2 [16]): 2
COc1cccc2c1C(=O)c1c(O)c3c(c(O)c1C2=O)C[C@@](O)(C(=O)CO)C[C@@H]3O[C@H]1C[C@H](N)[C@H](O)[C@H](C)O1 [DOXORUBICIN],,,,,,,,6.1 µM,5.6 µM,> 10 µM,> 10 µM,
COc1ccc2c(c1)c(CC(=O)O)c(C)n2C(=O)c1ccc(Cl)cc1 [INDOMETHACIN],,,,,,,,,,,,inhibition (INH) [18]: Active; inhibition (INH) [19]: Not Active
Cc1coc2c1C(=O)C(=O)c1c-2ccc2c1CCCC2(C)C [TANSHINONE IIA],inactive,Active,Dose-dependent effect,57.5 µM,inactive,inactive,inactive,,,,,
Cc1coc2c1C(=O)C(=O)c1c-2ccc2c(C)cccc12 [TANSHINONE I],inactive,Active,Dose-dependent effect,74.1 µM,inactive,inactive,inactive,6.3 µM,> 10 µM,> 10 µM,> 10 µM,Activity (PLC-PRF-5 [15]): Active; inhibition at 6.25 µM (P-gp (ABCB1) [20]): 50%
